Assays:
Mus musculus [1] = assay: Anticonvulsant activity in mouse assessed as protection against pentylenetetrazol-induced seizure at 1.5 mmol/kg, ip administered 30 min prior to pentylenetetrazol-challenge measured after 60 mins relative to control; type: functional
Mus musculus [2] = assay: Anticonvulsant activity in ip dosed mouse assessed as protection against pentylenetetrazol-induced seizure administered 30 min prior to pentylenetetrazol-challenge measured after 60 mins; type: functional
In short: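 Mice received several doses for quantification. ED50 taken as the dose protecting 50% of mice against pentylenetetrazol-induced seizures.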

Mus musculus [3] = assay: Anticonvulsant activity in mouse assessed as protection against strychnine-induced seizure at 1.5 mmol/kg, ip administered 30 min prior to strychnine-challenge measured after 60 mins relative to control; type: functional
Mus musculus [4] = assay: Anticonvulsant activity in mouse assessed as protection against picrotoxin-induced seizure at 1.5 mmol/kg, ip administered 30 min prior to picrotoxin-challenge measured after 60 mins relative to control; type: functional
Mus musculus [5] = assay: Anticonvulsant activity in mouse assessed as protection against maximal electroshock-induced seizure at 1.5 mmol/kg, ip administered 30 min prior to maximal electroshock-challenge measured after 60 mins relative to control; type: functional
[6] = Toxicity in ip dose mouse assessed as mortality; type: organism-based; settings: in vivo
In short: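 In mice, LD50 is the dose causing 50% mortality. ED50 is the dose protecting 50% of mice against pentylenetetrazole-induced seizures. Therapeutic index = LD50/ED50.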

[7] = Neurotoxicity in ip dosed mouse assessed as impaired motor coordination administered 30 mins prior to test by chimney test; type: toxicity, organism-based; settings: in vivo
In short: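 Mice, Chimney test. TD50 is the dose that produces minimal neurological toxicity (impaired motor coordination) in 50% of animals, estimated from testing at several doses.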

Work on `CCCC(CCC)C(=O)[O-].[Na+]` [VALPROATE SODIUM] yielded an Activity (Mus musculus [1]) of 100%, an ED50 (Mus musculus [2]) of 1500 µmol/kg and an Activity (Mus musculus [3]) of 100%. It also gave an Activity (Mus musculus [4]) of 100%, an Activity (Mus musculus [5]) of 100% and an LD50 [6] of 3000 µmol/kg. It also gave a TD50 at 0.5 h [7] of 2700 µmol/kg.

Source: ChEMBL document CHEMBL1955778, “Design and synthesis of novel 7-aminoquinazoline derivatives: antitumor and anticonvulsant activities” (Bioorg Med Chem Lett, 2012)
